In ChEMBL document CHEMBL1124216, “A novel class of potential central nervous system agents. 3-Phenyl-2-(1-piperazinyl)-5H-1-benzazepines” (1988):

Key:
Assay type in all cases: functional
Mus musculus [1] = experiment: Antimaximal electroshock seizure (MES) activity in mice after peroral administration of 100 mg/kg of compound; 3/5; conditions: route oral
Mus musculus [2] = experiment: Antipentylene tetrazole activity was determined in mice when administered perorally; conditions: po
Summary of the method: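 Groups of five male Std-ddY mice received compound orally in 0.5% tragacanth, then pentylenetetrazole 175 mg/kg ip. Blockade of the tonic extensor component scored as anticonvulsant. ED50 was the dose protecting 50% of animals (Litchfield-Wilcoxon).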

Mus musculus [3] = experiment: Antimaximal electroshock seizure activity was determined in mice when administered perorally; conditions: po
Mus musculus [4] = experiment: Antiexploratory activity (EXPL) of mice determined by an antimex activity meter, 100 mg/kg of dose was administered perorally; No inhibition; conditions: route oral
Mus musculus [5] = experiment: Antitremorine activity(TRM) of mice after peroral administration of 100 mg/kg of compound; No inhibition; conditions: route oral
Mus musculus [6] = experiment: Antireserpine activity (RES) of mice after peroral administration of 100 mg/kg of compound; No inhibition; conditions: route oral
Mus musculus [7] = experiment: Antimaximal electroshock seizure (MES) activity in mice after peroral administration of 100 mg/kg of compound; 0/5; conditions: route oral
Mus musculus [8] = experiment: Antitremorine activity(TRM) of mice after peroral administration of 100 mg/kg of compound; Slight inhibition (31-50%); conditions: route oral
Mus musculus [9] = experiment: Antiexploratory activity (EXPL) of mice determined by an antimex activity meter, 100 mg/kg of dose was administered perorally; Slight inhibition (31-50%); conditions: route oral
Mus musculus [10] = experiment: Antireserpine activity (RES) of mice after peroral administration of 50 mg/kg of compound; Slight inhibition (31-50%); conditions: route oral
Mus musculus [11] = experiment: Antiexploratory activity (EXPL) of mice determined by an antimex activity meter, 50 mg/kg of dose was administered perorally; No inhibition; conditions: route oral
Mus musculus [12] = experiment: Antiexploratory activity (EXPL) of mice determined by an antimex activity meter, 50 mg/kg of dose was administered perorally; Slight inhibition (31-50%); conditions: route oral
Mus musculus [13] = experiment: Antitremorine activity(TRM) of mice after peroral administration of 50 mg/kg of compound; No inhibition; conditions: route oral
Mus musculus [14] = experiment: Antiexploratory activity (EXPL) of mice determined by an antimex activity meter,100 mg/kg of dose was administered perorally; No inhibition
Mus musculus [15] = experiment: Antireserpine activity (RES) of mice after peroral administration of 50 mg/kg of compound; No inhibition; conditions: route oral
Mus musculus [16] = experiment: Antimaximal electroshock seizure (MES) activity in mice after peroral administration of 10 mg/kg of compound; 0/5; conditions: route oral
Mus musculus [17] = experiment: Antimaximal electroshock seizure (MES) activity in mice after peroral administration of 100 mg/kg of compound; 5/5; conditions: route oral
Mus musculus [18] = experiment: Antitremorine activity(TRM) of mice after peroral administration of 100 mg/kg of compound; Moderate inhibition (51-71%); conditions: route oral
Mus musculus [19] = experiment: Antiexploratory activity (EXPL) of mice determined by an antimex activity meter, 100 mg/kg of dose was administered perorally; Moderate inhibition (51-71%); conditions: route oral
Mus musculus [20] = experiment: Antitremorine activity(TRM) of mice after peroral administration of 100 mg/kg of compound; conditions: route oral
Mus musculus [21] = experiment: Antireserpine activity (RES) of mice after peroral administration of 100 mg/kg of compound; Slight inhibition (31-50%); conditions: route oral
Canis familiaris = experiment: Inhibition of apomorphine induced emesis in dogs at 1 mg/kg of dose.; conditions: Canis lupus familiaris
Summary of the method: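 Beagle dogs (10-15 kg), groups of three, given compound po in a gelatin capsule; 2 h later apomorphine hydrochloride 0.3 mg/kg sc. Vomiting counted for 1 h; mean inhibition as percent of control. ED50 is the dose giving 50% inhibition of emesis, by Litchfield-Wilcoxon.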

Mus musculus [22] = experiment: 3,4 -Dihydroxy phenylacetic acid (DOPAC) levels in mouse brain at 10 mg/kg dose.
Summary of the method: (§1)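 Male Std-ddY mice, 20-25 g, dosed orally with compound in 0.5% aqueous tragacanth. DOPAC was measured fluorometrically after purification by column chromatography on Sephadex G-10 and QAE-Sephadex. Brains from five mice per compound were pooled for each determination.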

Mus musculus [23] = experiment: 3,4 -Dihydroxy phenylacetic acid (DOPAC) levels in mouse brain at 50 mg/kg dose.; summary of the method: as §1
Mus musculus [24] = experiment: The homovanillic acid (HVA) levels in mouse brain at 10 mg/kg of dose.
Summary of the method: (§2)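 Mice dosed orally in 0.5% aqueous tragacanth; brains of five mice per compound pooled. Homovanillic acid measured in brain extracts and reported as brain level.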

Mus musculus [25] = experiment: The homovanillic acid (HVA) levels in mouse brain at 50 mg/kg of dose.; summary of the method: as §2
Mus musculus [26] = experiment: Exploratory activity of mice determined by an antimex activity meter, 10 mg/kg of dose was administered perorally; conditions: route oral
Mus musculus [27] = experiment: Exploratory activity of mice determined by an antimex activity meter, 50 mg/kg of dose was administered perorally; conditions: Mus musculus, po
Summary of the method: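 Male Std-ddY mice (20-25 g), five per dose; compound in 0.5% aqueous tragacanth given orally. Two hours later each mouse placed in an Animex activity meter cage and locomotor activity counted for 3 min. Mean suppression expressed as percent inhibition of control; ED50 by Litchfield-Wilcoxon.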

Mus musculus [28] = experiment: Antiexploratory activity (EXPL) of mice determined by an antimex activity meter, 50 mg/kg of dose was administered perorally; Moderate inhibition (51-71%); conditions: route oral
Mus musculus [29] = experiment: Antiexploratory activity (EXPL) of mice determined by an antimex activity meter, 10 mg/kg of dose was administered perorally; No inhibition; conditions: route oral

Compound: Cc1ccc2c(c1)CC=C(c1ccccc1)C(N1CCN(C)CC1)=N2.Cl.Cl
- Activity (Mus musculus [1]): 3
- ED50 (Mus musculus [2]): 50.9 mg/kg
- ED50 (Mus musculus [3]): 86.1 mg/kg
- inhibition in vivo at 100 mg/kg (Mus musculus [4]): < 30%
- inhibition in vivo at 100 mg/kg (Mus musculus [5]): < 30%
- inhibition in vivo at 100 mg/kg (Mus musculus [6]): < 30%

Compound: CN1CCN(C2=Nc3ccccc3CC=C2c2ccc(Cl)cc2)CC1.Cl.Cl
- Activity (Mus musculus [7]): 0
- inhibition in vivo at 100 mg/kg (Mus musculus [8]): 31%
- inhibition in vivo at 100 mg/kg (Mus musculus [9]): 31%
- inhibition in vivo at 100 mg/kg (Mus musculus [6]): < 30%

Compound: COc1ccc(C2=CCc3ccccc3N=C2N2CCN(C)CC2)cc1
- inhibition in vivo at 50 mg/kg (Mus musculus [10]): 31%
- inhibition in vivo at 50 mg/kg (Mus musculus [11]): < 30%

Compound: Fc1ccc(C2=CCc3ccccc3N=C2N2CCNCC2)cc1
- inhibition in vivo at 50 mg/kg (Mus musculus [10]): 31%
- inhibition in vivo at 50 mg/kg (Mus musculus [12]): 31%

Compound: O=C(c1ccc(F)cc1)C1CCN(C2=Nc3ccccc3CC=C2c2ccc(Cl)cc2)CC1
- Activity (Mus musculus [7]): 0
- inhibition in vivo at 50 mg/kg (Mus musculus [11]): < 30%
- inhibition in vivo at 50 mg/kg (Mus musculus [13]): < 30%
- inhibition in vivo at 100 mg/kg (Mus musculus [6]): < 30%

Compound: Cl.OC1(c2ccc(Cl)cc2)CCN(C2=Nc3ccc(Br)cc3CC=C2c2ccccc2)CC1
- Activity (Mus musculus [7]): 0
- Inhibition (Mus musculus [14]): <30%
- inhibition in vivo at 100 mg/kg (Mus musculus [5]): < 30%
- inhibition in vivo at 100 mg/kg (Mus musculus [6]): < 30%

Compound: O=C(CCCN1CCN(C2=Nc3ccccc3CC=C2c2ccc(Cl)cc2)CC1)c1ccc(F)cc1
- inhibition in vivo at 50 mg/kg (Mus musculus [15]): < 30%
- inhibition in vivo at 50 mg/kg (Mus musculus [12]): 31%

Compound: Clc1ccc(C2=CCc3ccccc3N=C2N2CCN(Cc3ccccc3)CC2)cc1
- inhibition in vivo at 50 mg/kg (Mus musculus [10]): 31%
- inhibition in vivo at 50 mg/kg (Mus musculus [11]): < 30%

Compound: CCc1ccc2c(c1)CC=C(c1ccccc1)C(N1CCN(CC)CC1)=N2.Cl.Cl
- Activity (Mus musculus [16]): 0
- Activity (Mus musculus [17]): 5
- inhibition in vivo at 100 mg/kg (Mus musculus [18]): 51%
- inhibition in vivo at 100 mg/kg (Mus musculus [9]): 31%
- inhibition in vivo at 100 mg/kg (Mus musculus [6]): < 30%

Compound: CCN1CCN(C2=Nc3ccc(F)cc3CC=C2c2ccccc2)CC1.Cl.Cl
- Activity (Mus musculus [7]): 0
- ED50 (Mus musculus [2]): > 100 mg/kg
- ED50 (Mus musculus [3]): > 500 mg/kg
- inhibition in vivo at 100 mg/kg (Mus musculus [19]): 51%
- inhibition in vivo at 100 mg/kg (Mus musculus [5]): < 30%
- inhibition in vivo at 100 mg/kg (Mus musculus [6]): < 30%

Compound: C1=C(c2ccccc2)C(N2CCCCC2)=Nc2ccccc2C1.Cl.Cl
- Activity (Mus musculus [7]): 0
- inhibition in vivo at 100 mg/kg (Mus musculus [5]): < 30%
- inhibition in vivo at 100 mg/kg (Mus musculus [9]): 31%
- inhibition in vivo at 100 mg/kg (Mus musculus [6]): < 30%

Compound: CCN1CCN(C2=Nc3ccccc3CC=C2c2ccc(C(F)(F)F)cc2)CC1
- inhibition in vivo at 50 mg/kg (Mus musculus [15]): < 30%
- inhibition in vivo at 50 mg/kg (Mus musculus [11]): < 30%

Compound: C#CCN1CCN(C2=Nc3ccc(Br)cc3CC=C2c2ccccc2)CC1
- Activity (Mus musculus [7]): 0
- inhibition in vivo at 100 mg/kg (Mus musculus [4]): < 30%
- inhibition in vivo at 100 mg/kg (Mus musculus [20]): < 30%
- inhibition in vivo at 100 mg/kg (Mus musculus [6]): < 30%

Compound: Clc1ccc2c(c1)N=C(N1CCNCC1)C(c1ccccc1)=CC2.O=C(O)/C=C/C(=O)O
- Activity (Mus musculus [7]): 0
- inhibition in vivo at 100 mg/kg (Mus musculus [21]): 31%
- inhibition in vivo at 100 mg/kg (Mus musculus [5]): < 30%
- inhibition in vivo at 100 mg/kg (Mus musculus [9]): 31%

Compound: CCCN1CCN(C2=Nc3ccccc3CC=C2c2ccc(F)cc2)CC1.O=C(O)/C=C/C(=O)O
- inhibition in vivo at 1 mg/kg (Canis familiaris): 100%
- Control (Mus musculus [22]): 166%
- Control (Mus musculus [23]): 317%
- Control (Mus musculus [24]): 328%
- Control (Mus musculus [25]): 557%
- inhibition in vivo at 10 mg/kg (Mus musculus [26]): 18.5%
- inhibition in vivo at 50 mg/kg (Mus musculus [27]): 61.4%
- inhibition in vivo at 50 mg/kg (Mus musculus [28]): 51%
- inhibition in vivo at 10 mg/kg (Mus musculus [29]): < 30%

Compound: CCCN1CCN(C2=Nc3ccc(CC)cc3CC=C2c2ccccc2)CC1.O=C(O)/C=C/C(=O)O
- Activity (Mus musculus [7]): 0
- Inhibition (Mus musculus [14]): <30%
- inhibition in vivo at 100 mg/kg (Mus musculus [8]): 31%
- inhibition in vivo at 100 mg/kg (Mus musculus [6]): < 30%

Compound: CN1CCN(C2=Nc3cc(Cl)ccc3CC=C2c2ccc(Cl)cc2)CC1.Cl.Cl
- Activity (Mus musculus [7]): 0
- inhibition in vivo at 100 mg/kg (Mus musculus [19]): 51%
- inhibition in vivo at 100 mg/kg (Mus musculus [5]): < 30%
- inhibition in vivo at 100 mg/kg (Mus musculus [6]): < 30%
